Shown are actives, neighbours in structure and some others; about 2.9% of the full set was active somewhere.
OX1R antag-1 – blocks the human orexin 1 receptor | O43613 | OX1R-expressing cells, FRET antagonist read-out | inhibition, % at 6.6 µM | hit rate 1.8% among 330,000 | AID 485270; in the data active means inhibition mostly above about 38%, no sharp cut-off; inactive means mostly below about 40%;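 further: 0% = agonist challenge alone and 100% = reference antagonist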
Target sequence (O43613 whole entry, looked up): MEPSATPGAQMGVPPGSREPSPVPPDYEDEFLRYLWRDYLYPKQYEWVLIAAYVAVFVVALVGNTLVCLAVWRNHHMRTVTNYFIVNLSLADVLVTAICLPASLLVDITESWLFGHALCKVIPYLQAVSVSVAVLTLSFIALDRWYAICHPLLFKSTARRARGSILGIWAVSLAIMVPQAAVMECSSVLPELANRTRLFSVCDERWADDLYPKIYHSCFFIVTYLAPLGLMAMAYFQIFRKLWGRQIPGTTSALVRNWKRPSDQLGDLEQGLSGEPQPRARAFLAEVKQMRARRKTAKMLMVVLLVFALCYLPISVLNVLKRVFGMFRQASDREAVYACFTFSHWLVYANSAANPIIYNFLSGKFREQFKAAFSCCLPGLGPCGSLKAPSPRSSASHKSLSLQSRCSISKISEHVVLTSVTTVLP
CHO-K1 Ca PAM – M1 PAM counterscreen hit in parental CHO-K1 cells | ATP EC20, Fluo-8 calcium fluorescence; 0% at ATP EC20, 100% at ATP max | activation, % at 3 µM | hit rate 0.02% among 360,000 | AID 602247;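 active means activation above the run cutoff, the mean activation of all test compounds plus 3 SD, cut at about 40% in these data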;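 further: peak over basal fluorescence ratio in a 140 s read after ATP addition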
OX1R antag-2 – antagonists of human orexin 1 receptor | AID 434989 | CHO/OX1R cells, Fluo-8 calcium fluorescence, orexin A | O43613 | hit rate 0.43% among 330,000 | inhibition, % at 5 µM;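 active means inhibition above its plate's threshold, mean inhibition of all tested compounds on the plate plus 3 SD, cut at about 37% in these data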;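 further: 0% = orexin A challenge wells and 100% = SB-334867-A antagonist wells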
CHO-K1 Ca ag – counter-screen for M1 agonists: effect in parental CHO-K1 cells; Fluo-8 calcium fluorescence; scaled to maximal ATP response, vehicle zero; activation, % at 3 µM; hit rate 0.48% among 360,000; AID 602248; in the data active means activation above about 15%;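 further: untransfected CHO-K1 host cells lacking M1 receptor as counterscreen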
CHO-K1 Ca antag – M1 antagonist counterscreen hit in parental CHO-K1 cells | ATP-induced calcium, Fluo-8 fluorescence | inhibition, % at 3 µM | hit rate 0.6% among 360,000;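 active means inhibition above a per-plate cutoff, the plate's mean sample inhibition plus 3 SD, cut at about 24% in these data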;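 further: 0% = DMSO plus EC80 ATP and 100% = DMSO alone without ATP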
CHO parental Ca – signal in parental CHO cells, OX1R antagonist counter-screen; parental CHO-K1, ATP-induced calcium, Fluo-8 fluorescence; inhibition, % at 5.6 µM; hit rate 0.63% among 330,000; AID 463079;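 active means inhibition above that plate's mean sample inhibition plus 3 SD, cut at about 26% in these data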;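 further: 0% = ATP-challenged DMSO wells and 100% = DMSO wells without ATP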
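Assay system: parental CHO cells; Read-out basis: percent inhibition of ATP-evoked calcium rise, normalized to controls; Benchmarks: ATP and no-ATP DMSO wells; Compound dosing: single nominal dose of 5.6 µM per compound; Signal: Fluo-8 calcium dye fluorescence; Also added: ATP as calcium-mobilizing challenge; Repeats: singlicate.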
OX1R Ca confirm – OX1R (human) antagonism, confirmed; shares compounds with OX1R antag-2; CHO/OX1R cells, orexin A calcium Fluo-8 fluorescence; inhibition, % at 5 µM; hit rate 38% among 1,100; AID 492963; in the data active means inhibition above about 29%;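 further: 0% = agonist challenge alone and 100% = reference antagonist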
CHO Ca counter – signal in parental CHO cells, OX1R antagonist counter-screen. shares compounds with OX1R antag-2. hit rate 9.3% among 1,100. parental CHO-K1, ATP-induced calcium, Fluo-8 fluorescence. inhibition, % at 5.6 µM. AID 492965;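 active means inhibition above a per-plate limit, the mean inhibition of that plate's test compounds plus 3 SD, cut at about 25% in these data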;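 further: 0% = ATP challenge with DMSO and 100% = DMSO without ATP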
OX1R HTRF confirm – OX1R (human) antagonism, HTRF confirmed. shares compounds with OX1R antag-1. OX1R-expressing cells, HTRF antagonist assay. inhibition, % at 6.6 µM. hit rate 49% among 1,800; in the data active means inhibition above about 55%;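 further: CHO cells expressing OX1R stimulated with orexin A at about EC80; 0% = agonist challenge alone and 100% = reference antagonist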
CHO-K1 HTRF – counter-screen: parental CHO-K1 HTRF response; parental CHO-K1 cells, HTRF counterscreen; hit rate 48% among 1,800; shares compounds with OX1R antag-1; inhibition, % at 6.6 µM; in the data active means inhibition above about 17%;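 further: 0% = agonist challenge with vehicle and 100% = vehicle alone without agonist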
An asterisk follows results filed as active; / = no result given.

SMILES | OX1R antag-1 | CHO-K1 Ca PAM | OX1R antag-2 | CHO-K1 Ca ag | CHO-K1 Ca antag | CHO parental Ca | OX1R Ca confirm | CHO Ca counter | OX1R HTRF confirm | CHO-K1 HTRF
CCCS(=O)(=O)Nc1ccc(N2CCCCC2)c(S(=O)(=O)Nc2ccccc2OC)c1 | / | 18 | / | 1 | -6 | / | / | / | / | /
OC(CN1c2ccccc2Sc2ccccc21)Cn1nnc2ccccc21 (stereo not drawn) | 63* | -4 | 42 | 0 | 18 | -20 | 31* | -13 | 52 | 1
O=C(CSc1nc2ncccc2[nH]1)Nc1ccccc1-c1ccccc1 | 72* | -12 | 33 | 2 | -2 | -19 | 31* | -5 | 72* | 6
Cc1ccccc1NC(=O)C1CCCN1S(=O)(=O)c1ccccc1C(F)(F)F (stereo not drawn) | 81* | 14 | 66* | 2 | -9 | -15 | 55* | -8 | 94* | -1
CCSc1nnc(NC(=O)CSc2nc3c(c(=O)n2-c2ccccc2OC)SCC3)s1 | 36* | 6 | 38 | 3 | -30 | -13 | 28 | -4 | 76* | -1
CSCC(=O)N1CCCC(CNC(=O)c2ccccc2Cl)C1 (stereo not drawn) | 9 | -3 | 22 | 2 | 1 | -2 | 7 | -14 | / | /
CCSC1=N/C(=C\C=C2/Oc3ccccc3N2CC)C(=O)S1 | 42 | 17 | 32 | 7 | -4 | 12 | 16 | 12 | / | /
CCn1c2ccccc2c2cc(NC(=O)c3cccc(OC)c3OC)ccc21 | 87* | -1 | 64* | 1 | 6 | 7 | 74* | -3 | 91* | 14
COCCNc1nc(NCc2ccccc2OC)c2sccc2n1 | / | 12 | / | 7 | -14 | / | / | / | / | /
O=C(OCC#CCSc1nnc(-c2ccccc2)o1)c1cccs1 | 17 | -2 | -16 | 1 | 1 | -4 | / | / | / | /
COc1ccccc1N(CC(=O)NCCSCc1cccc(C)c1)S(=O)(=O)c1ccccc1 | 70* | -7 | 32 | 3 | 12 | 3 | 41* | -15 | 78* | -2
O=C(OCc1cccc([N+](=O)[O-])c1)c1cc2ccccc2oc1=O | 9 | 20 | 45 | 0 | -7 | -12 | -7 | 0 | / | /
NS(=O)(=O)c1ccc(CNC(=O)C(Cc2ccccc2)NS(=O)(=O)c2ccccc2F)cc1 (stereo not drawn) | -12 | 18 | 26 | 0 | -9 | -1 | -1 | -6 | / | /
COc1ccccc1OCC(=O)c1[nH]c(C)c(C(C)=O)c1C | 82* | -25 | 33 | 10 | 14 | 10 | 30* | 26* | 25 | 27*
CC(C)OCCCNC(=S)Nc1ccc(S(N)(=O)=O)cc1 | 7 | 19 | 2 | 0 | -10 | -1 | / | / | / | /
O=C(CSCc1ccc(Cl)cc1)N/N=C/c1ccc(OCC(=O)Nc2ccccc2)cc1 | 68 | 13 | 36 | 3 | 3 | 14 | 6 | 4 | / | /
CC(C)c1ccc(OCC(=O)NC2=NCCS2)cc1 | 14 | 11 | -16 | 0 | -5 | -3 | / | / | / | /
COC(=O)[C@H](C)N(Cc1ccc(Cl)c(Cl)c1)S(=O)(=O)CCNC1CCCC1 | 12 | 15 | -18 | 2 | -7 | -11 | / | / | / | /
O=C(c1ccc([N+](=O)[O-])o1)N1CCc2ccccc2C1 | 24 | 8 | -24 | 0 | -9 | 0 | / | / | / | /
CCc1cc(C(=O)OCC(=O)N2CCC(c3ccccc3)=N2)sc1C | 80* | 11 | 54* | 1 | -10 | -7 | 78* | -4 | 92* | 2
C[C@]12C=C[C@H](O)CC1=CCC1C2CC[C@@]2(C)C1CCC21OCCO1 (stereo partly drawn) | 11 | 11 | -13 | 0 | -10 | -5 | / | / | / | /
CC(NS(=O)(=O)c1ccc(OCC(=O)Nc2cccc([N+](=O)[O-])c2)cc1)c1ccccc1 (stereo not drawn) | 66* | 7 | 54* | 10 | 5 | 46 | 60* | 18 | 69* | 8
COc1ccc(OC)c(NC(=O)c2csc(Cl)c2OC)c1 | 105* | -10 | 80* | -2 | 7 | -19 | 11 | -9 | 82* | 5
COc1ccc(/C=C2\C(=O)NC(=S)N2C(=O)c2ccc(F)cc2)cc1 | 28 | 7 | 42 | 6 | -6 | 23 | 20 | 24 | / | /
COCCNC(=O)CN1CCC(NC(=O)c2ccco2)CC1 | 8 | 14 | -4 | 0 | -6 | 0 | / | / | / | /
SMILES | OX1R antag-1 | CHO-K1 Ca PAM | OX1R antag-2 | CHO-K1 Ca ag | CHO-K1 Ca antag | CHO parental Ca | OX1R Ca confirm | CHO Ca counter | OX1R HTRF confirm | CHO-K1 HTRF
C=CCNC(=O)c1ccc([N+](=O)[O-])c(Cl)c1 | 9 | 12 | -9 | 1 | -5 | -2 | / | / | / | /
CC1Cc2ccccc2N1S(=O)(=O)c1cccc(C(=O)c2nccn2C)c1 (stereo not drawn) | 40* | 12 | 56* | 9 | -18 | 3 | -3 | -12 | 34 | 4
CN(Cc1c(C(=O)N/N=C/c2cccc(O)c2)nnn1-c1nonc1N)c1ccccc1 | 87* | 5 | 84* | 2 | 9 | 9 | 71* | 11 | 88* | -1
COc1ccc(OC)c(NC(=O)c2cc(OC(C)=O)cc(C(=O)Nc3cc(OC)ccc3OC)c2)c1 | 85* | -11 | 39 | 2 | 30* | -10 | 54* | -2 | 85* | 5
O=C(O)c1cccc(NC(=O)c2cn(-c3ccccc3)nc2-c2ccncc2)c1 | 5 | 7 | 4 | 0 | 1 | 6 | / | / | / | /
N#CC(=C1CCCC1)c1nc(-c2ccccc2O)cs1 | 93* | 12 | 67* | 1 | -4 | -7 | 54* | -5 | 94* | -4
OCCN(CC(O)Cn1ccc2ccccc21)CC(O)Cn1ccc2ccccc21 (stereo not drawn) | 11 | -3 | 39 | 1 | 7 | 19 | 15 | 5 | / | /
CCOC(=O)C1CCN(c2cc3c(cc2NC(=O)c2ccccc2OCC)n(C)c(=O)n3C)CC1 | 35* | 11 | 34 | 5 | -3 | -14 | -3 | -13 | 20 | -4
COc1ccc(OCC(=O)Nc2cccc3cccnc23)cc1 | 87* | -4 | 28 | 0 | 13 | -24 | 4 | -4 | 33 | 4
COC(=O)c1sc(NC(=O)c2cc3c(s2)CCCC3)nc1C | 89* | 18 | 58* | 0 | -13 | -20 | 27 | -17 | 98* | -1
O=S(=O)(CCSc1nc2ccccc2o1)c1nc2ccccc2s1 | 41* | 26 | 62* | 7 | -14 | -1 | 14 | 14 | 37 | -4
CC1CCN(C(=O)c2ccc3c(c2NCCO)C(=O)c2ccccc2C3=O)CC1 | 44 | 15 | -23 | 5 | -14 | -25 | / | / | / | /

Assay outcomes from PubChem.
